# According to ChEMBL document CHEMBL1938365, “Design and synthesis of novel small-molecule inhibitors of the hypoxia inducible factor pathway” (J Med Chem, 2011):
# Activity calls are given as the source filed them. No cut-off for these calls is given here.
# Legend:
# [1] = molecular target: T1, Hypoxia inducible factors; HIF-1-alpha, HIF-2-alpha (Homo sapiens, UniProt Q16665+Q99814); assay: Inhibition of HIF1 in human LN229 cells after 1 hr preincubation under hypoxic condition measured after 24 hrs by luciferase reporter gene assay; type: cell-based
# Procedure, shortened: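 LN229-HRELux human glioma cells stably carry a luciferase reporter driven by six VEGF-derived HIF response elements. Cells were seeded at 3 × 10^4 per well and held 24 h in normoxia, then pretreated 1 h with compound at 0, 1, 5, 10 or 25 μM (vehicle 1% DMSO). They were then moved to hypoxia (1% O2) for 24 h, lysed and read for luciferase. Reference inhibitor ran alongside; quadruplicate wells; IC50 from concentration curve.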
# [2] = system: LN229; assay: Ratio of KCN-1 IC50 to compound IC50 for HIF1 in human LN229 cells under hypoxic condition; type: cell-based
# [3] = molecular target: T1, Hypoxia inducible factors; HIF-1-alpha, HIF-2-alpha; assay: Inhibition of HIF1 in human LN229 cells at 10 uM after 1 hr preincubation under hypoxic condition measured after 24 hrs by luciferase reporter gene assay; type: cell-based
# Procedure, shortened: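 LN229 glioma cells stably transfected with VEGF promoter-luciferase (LN229-VEGF-Luc) were pretreated 1 h in normoxia with 10 μM (final) compound, then kept 24 h in normoxia or hypoxia. Luciferase was read as relative light units against vehicle control; triplicates, mean ± standard deviation.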
# [4] = molecular target: Hypoxia-inducible factor 1-alpha (Homo sapiens) (UniProt Q16665); assay: Inhibition of hypoxia-induced HIF1alpha accumulation in human LN229 cells at 20 uM after 1 hr preincubation measured after 24 hrs by Western blot analysis; type: functional, cell-based; conditions: LN-229
# Procedure, shortened: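 Western blot for HIF-1α in LN229 cells after 1 h pretreatment with inhibitor at 20 μM final (bortezomib control 100 nM), followed by 24 h in normoxia or hypoxia.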
# Chain of Hypoxia-inducible factor 1-alpha (Homo sapiens) (Q16665 whole entry, looked up): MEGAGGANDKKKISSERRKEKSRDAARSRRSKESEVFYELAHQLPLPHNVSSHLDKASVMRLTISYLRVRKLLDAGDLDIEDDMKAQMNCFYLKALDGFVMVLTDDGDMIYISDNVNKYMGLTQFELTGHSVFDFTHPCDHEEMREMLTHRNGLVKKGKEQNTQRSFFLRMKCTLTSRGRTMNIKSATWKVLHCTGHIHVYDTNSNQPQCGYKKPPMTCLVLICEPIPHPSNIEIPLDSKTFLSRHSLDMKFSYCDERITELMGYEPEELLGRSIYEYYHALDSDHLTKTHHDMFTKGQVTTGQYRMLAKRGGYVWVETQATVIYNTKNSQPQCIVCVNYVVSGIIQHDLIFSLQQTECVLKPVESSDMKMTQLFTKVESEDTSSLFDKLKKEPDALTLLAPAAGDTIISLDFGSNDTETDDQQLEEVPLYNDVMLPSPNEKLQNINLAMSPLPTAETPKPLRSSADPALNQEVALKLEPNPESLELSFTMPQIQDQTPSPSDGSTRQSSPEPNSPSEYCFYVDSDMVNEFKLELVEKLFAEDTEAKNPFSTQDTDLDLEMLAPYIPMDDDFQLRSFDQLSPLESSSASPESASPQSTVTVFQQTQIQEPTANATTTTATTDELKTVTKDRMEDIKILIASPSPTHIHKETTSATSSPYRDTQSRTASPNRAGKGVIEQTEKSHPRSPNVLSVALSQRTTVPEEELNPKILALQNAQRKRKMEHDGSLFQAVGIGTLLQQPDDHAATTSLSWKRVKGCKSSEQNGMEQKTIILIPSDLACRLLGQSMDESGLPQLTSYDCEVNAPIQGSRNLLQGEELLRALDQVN
SMILES,IC50 [1] [µM],further results
CC1(C)C=Cc2cc(CN(c3ccccc3)S(=O)(=O)c3cc(Cl)ccc3Cl)ccc2O1,2.1,–
COc1ccc(S(=O)(=O)N(Cc2ccc3c(n2)C=CC(C)(C)O3)C2CCCCCC2)cc1OC,6.6,–
CC(C)c1ccc(S(=O)(=O)N(Cc2cc3c(cn2)OC(C)(C)C=C3)C2CCCCC2)cc1,5.8,–
CC1(C)C=Cc2cc(CN(c3ccccc3)S(=O)(=O)c3ccc(Br)cc3OC(F)(F)F)ccc2O1,> 25,–
COc1ccc(S(=O)(=O)N(Cc2cnc3ccccc3c2)c2ccccc2)cc1OC,3.5,–
COc1ccc(S(=O)(=O)N(Cc2ccc3c(c2)CC(C)(C)O3)c2ccccc2)cc1OC,0.306,Ratio IC50 [2]: > 2; HIF1 inhibition activity call (active/inactive) [3]: Active; inhibition [4]: Active
COc1ccc(S(=O)(=O)N(Cc2cc3c(cn2)OC(C)(C)C=C3)C2CCCCC2)cc1OC,1.1,–
COc1ccc(S(=O)(=O)N(Cc2ccc3c(n2)C=CC(C)(C)O3)C2CCC2)cc1OC,0.28,Ratio IC50 [2]: > 2; HIF1 inhibition activity call (active/inactive) [3]: Active; inhibition [4]: inactive
CC1(C)C=Cc2cc(CN(c3ccccc3)S(=O)(=O)c3ccc([N+](=O)[O-])cc3)ncc2O1,1.8,–
COc1c(C(C)n2cnc3ncccc32)ccc2c1C=CC(C)(C)O2 (stereo not drawn),–,HIF1 inhibition activity call (active/inactive) [3]: Active; inhibition [4]: inactive
COc1ccc(S(=O)(=O)N(Cc2ccc3c(c2)C=CC(C)(C)O3)c2ccccc2)cc1OC,–,HIF1 inhibition activity call (active/inactive) [3]: Active; inhibition [4]: inactive
Cc1ccc(N(C)Cc2ccc3c(c2)C=CC(C)(C)O3)c(C)c1,2.6,–
CC(C)S(=O)(=O)N(Cc1ccc2c(n1)C=CC(C)(C)O2)c1ccccc1,13.4,–
CN(Cc1ccc2c(c1)C=CC(C)(C)O2)c1ccccn1,8.4,–
COc1ccc(S(=O)(=O)N(Cc2ccc3c(c2)CC(C)(C)O3)C2CCCC2)cc1OC,0.378,HIF1 inhibition activity call (active/inactive) [3]: Active; inhibition [4]: inactive
COc1ccc(NCc2ccc3c(c2)C=CC(C)(C)O3)cc1OC,3,–
CC1(C)C=Cc2cc(CNc3ccccc3F)ccc2O1,> 25,–
COc1ccc(S(=O)(=O)N(CCC(C)C)Cc2ccc3c(c2)C=CC(C)(C)O3)cc1OC,1.6,–
C=CCN(Cc1ccc2c(c1)C=CC(C)(C)O2)S(=O)(=O)c1ccc(OC)c(OC)c1,3.4,–
CC1(C)C=Cc2cc(CNc3ccccc3Br)ccc2O1,> 25,–

SMILES,IC50 [1] [µM],further results
Cc1ccc(NCc2ccc3c(c2)C=CC(C)(C)O3)c(C)c1,> 25,–
CCCS(=O)(=O)N(Cc1ccc2c(n1)C=CC(C)(C)O2)c1ccccc1,6.4,–
CCCCN(Cc1ccc2c(n1)C=CC(C)(C)O2)S(=O)(=O)c1ccc(OC)c(OC)c1,0.9,–
CC1(C)C=Cc2nc(CN(c3ccccc3)S(=O)(=O)c3ccc4c(c3)OCCO4)ccc2O1,0.9,–
COc1ccc(S(=O)(=O)N(Cc2cnc3c(c2)C=CC(C)(C)O3)c2ccccc2)cc1OC,2.5,–
CC1(C)C=Cc2cc(CNc3ccccn3)ccc2O1,8.5,–
CCC1(C)C=Cc2cc(CN(c3ccccc3)S(=O)(=O)c3ccc(OC)c(OC)c3)ccc2O1 (stereo not drawn),2.2,–
CCCCS(=O)(=O)N(Cc1ccc2c(n1)C=CC(C)(C)O2)c1ccccc1,5,–
COc1ccc(S(=O)(=O)N(Cc2ccc3c(n2)C=CC(C)(C)O3)c2ccc(F)cc2)cc1OC,5.7,–
Cc1cc(C)cc(S(=O)(=O)N(Cc2ccc3c(c2)C=CC(C)(C)O3)c2ccccc2)c1,0.5,–
COc1ccc(S(=O)(=O)N(Cc2ccc3c(n2)C=CC(C)(C)O3)c2ccccc2)cc1OC,1.3,–
COc1ccc(S(=O)(=O)N(Cc2ccc3c(n2)C=CC(C)(C)O3)C2CCCCCCC2)cc1OC,0.7,–
COc1ccc(S(=O)(=O)N(Cc2ccc3c(c2)C=CC(C)(C)O3)C2CCCC2)cc1OC,0.5,HIF1 inhibition activity call (active/inactive) [3]: Active; inhibition [4]: Active
CC(C)C[C@H](NC(=O)[C@H](Cc1ccccc1)NC(=O)c1cnccn1)B(O)O,–,inhibition [4]: Active
COc1ccc(S(=O)(=O)N(Cc2cnc3c(c2)C=CC(C)(C)O3)C2CCCCC2)cc1OC,> 25,–
CC1(C)C=Cc2nc(CN(c3ccccc3)S(=O)(=O)C3CCCCC3)ccc2O1,0.4,–
COc1ccc(S(=O)(=O)N(Cc2ccc3c(c2)CC(C)(C)O3)C(C)C)cc1OC,1.5,–
COc1ccc(S(=O)(=O)N(Cc2cc3c(cn2)OC(C)(C)C=C3)c2ccccc2)cc1,1.4,–
COc1ccc(S(=O)(=O)N(Cc2ccc3c(c2)C=CC(C)(C)O3)C2CCCCC2)cc1OC,4,–
C#CCN(Cc1ccc2c(c1)C=CC(C)(C)O2)S(=O)(=O)c1ccc(OC)c(OC)c1,1.3,–

SMILES,IC50 [1] [µM],further results
CC1(C)C=Cc2nc(CN(c3ccccc3)S(=O)(=O)c3ccc(-c4ccccc4)cc3)ccc2O1,3.4,–
COc1ccc(S(=O)(=O)N(Cc2ccc3c(c2)C=CC(C)(C)O3)C2CC2)cc1OC,1.5,–
CCCCN(Cc1ccc2c(c1)CC(C)(C)O2)S(=O)(=O)c1ccc(OC)c(OC)c1,0.478,HIF1 inhibition activity call (active/inactive) [3]: Active; inhibition [4]: inactive
CC1(C)C=Cc2cc(CNc3ccc(C(=O)O)cc3)ccc2O1,> 25,–
COc1ccc(N(C)Cc2ccc3c(c2)C=CC(C)(C)O3)cc1OC,5,–
COc1ccc(S(=O)(=O)N(Cc2ccc3c(c2)C=CC(C)(C)O3)C(C)C)cc1OC,3.1,–
COc1ccc(S(=O)(=O)N(Cc2ccc3c(n2)C=CC(C)(C)O3)C2CCCC2)cc1OC,0.6,–
COc1ccc(S(=O)(=O)N(Cc2ccc3c(n2)C=CC(C)(C)O3)c2ccc3c(c2)CCCC3)cc1OC,6.2,–
CC1(C)C=Cc2nc(CN(c3ccccc3)S(=O)(=O)c3ccc4c(c3)OCO4)ccc2O1,6.5,–
COc1ccc(S(=O)(=O)N(Cc2ccc3c(c2)CC(C)(C)O3)C2CCCCC2)cc1OC,8.2,–
COc1ccc(S(=O)(=O)N(Cc2ccc3c(c2)CC(C)(C)O3)C2CCCCCC2)cc1OC,9.1,–
COc1ccc(S(=O)(=O)N(Cc2ccc3c(c2)C=CC(C)(C)O3)C(C)(C)C)cc1OC,3.5,–
CC1(C)C=Cc2nc(CN(c3ccccc3)S(=O)(=O)C3CC3)ccc2O1,> 25,–
COc1ccc(S(=O)(=O)N(Cc2ccc3c(c2)C=CC(C)(C)O3)c2ccccc2)cc1,0.6,–
COc1ccc(N(Cc2ccc3c(n2)C=CC(C)(C)O3)S(=O)(=O)c2ccc(OC)c(OC)c2)cc1OC,> 25,–
COc1ccc(S(=O)(=O)N(Cc2ccc3c(n2)C=CC(C)(C)O3)C2CCCCC2)cc1OC,0.8,–
CCCCN(Cc1ccc2c(c1)C=CC(C)(C)O2)S(=O)(=O)c1ccc(OC)c(OC)c1,3.3,–
CC1(C)C=Cc2nc(CN(c3ccccc3)S(=O)(=O)c3cccc4cccnc34)ccc2O1,0.9,–
CC(C)CS(=O)(=O)N(Cc1ccc2c(n1)C=CC(C)(C)O2)c1ccccc1,0.9,–
